Blank lines part the entries; values can stand above or below the compound they belong to.
Experiments:
[1] = molecular target: T1, mouse FAAH (Mus musculus, UniProt O08914); experiment: FAAH fluorescent inhibition assay, mouse crude tissue homogenate; assay type: biochemical; conditions: FAAH IC50 (5 min pre-incubation)
T1 sequence (O08914 1-579): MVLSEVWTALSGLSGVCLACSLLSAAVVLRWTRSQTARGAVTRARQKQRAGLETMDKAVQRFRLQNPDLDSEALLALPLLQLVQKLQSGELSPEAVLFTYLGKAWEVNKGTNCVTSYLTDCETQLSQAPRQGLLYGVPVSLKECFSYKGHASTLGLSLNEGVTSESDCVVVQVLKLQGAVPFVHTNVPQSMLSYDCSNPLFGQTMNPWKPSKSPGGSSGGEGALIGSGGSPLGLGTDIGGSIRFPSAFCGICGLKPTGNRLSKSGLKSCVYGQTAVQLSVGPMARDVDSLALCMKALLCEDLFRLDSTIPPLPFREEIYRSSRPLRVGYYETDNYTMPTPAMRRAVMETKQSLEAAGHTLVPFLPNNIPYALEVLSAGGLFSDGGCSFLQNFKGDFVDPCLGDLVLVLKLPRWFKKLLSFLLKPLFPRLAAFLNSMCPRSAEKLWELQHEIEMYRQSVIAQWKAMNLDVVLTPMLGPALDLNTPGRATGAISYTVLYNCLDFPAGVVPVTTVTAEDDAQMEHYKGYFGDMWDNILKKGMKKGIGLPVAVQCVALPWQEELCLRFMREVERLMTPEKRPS

[2] = Cassette dosing pharmacokinetics in mice; assay type: in vivo; conditions: male, Swiss Webster, mouse, whole blood, po, 1 mg/kg
How it was run: (§1)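 Test compounds were given as a cassette cocktail at 1 mg/kg each, p.o. in PEG300, to groups of 4 rats or 4 mice. Blood was taken by tail vein at set intervals and group averages were used.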

[3] = molecular target: T2, rat FAAH (Rattus norvegicus, UniProt P97612); experiment: FAAH fluorescent inhibition assay, rat brain microsomes; assay type: biochemical; conditions: FAAH IC50 (5 min pre-incubation), 5 min pre-incubation
T2 sequence (P97612 1-579): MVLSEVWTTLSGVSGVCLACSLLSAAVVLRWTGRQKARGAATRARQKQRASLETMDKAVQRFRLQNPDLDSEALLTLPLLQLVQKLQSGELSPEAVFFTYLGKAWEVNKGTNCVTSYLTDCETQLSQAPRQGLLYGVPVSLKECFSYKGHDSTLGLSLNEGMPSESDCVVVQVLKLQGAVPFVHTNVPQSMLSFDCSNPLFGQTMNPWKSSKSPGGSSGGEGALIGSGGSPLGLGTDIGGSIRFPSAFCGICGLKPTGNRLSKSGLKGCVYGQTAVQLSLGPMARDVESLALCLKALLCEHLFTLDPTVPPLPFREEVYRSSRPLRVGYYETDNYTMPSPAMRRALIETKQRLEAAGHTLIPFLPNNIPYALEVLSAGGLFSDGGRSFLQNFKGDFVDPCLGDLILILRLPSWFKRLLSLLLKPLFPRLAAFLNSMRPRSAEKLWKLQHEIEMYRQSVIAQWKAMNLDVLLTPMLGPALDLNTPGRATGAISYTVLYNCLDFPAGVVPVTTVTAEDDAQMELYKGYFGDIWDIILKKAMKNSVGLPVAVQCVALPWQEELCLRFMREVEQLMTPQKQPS
How it was run: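 Rat brain microsomes: tissue homogenized in 20 mM phosphate (pH 7.4, 5 mM EDTA), spun at 9000g for 20 min, then 100 000g for 1 h, and stored at −80 °C. OMP (100 μM final) in 0.1 M sodium phosphate pH 8, 0.1 mg/mL BSA, 2% DMSO, 37 °C. Fluorescence (ex 303/em 394 nm) read every 30 s for 10 min. No-enzyme background subtracted. IC50 from linear regression of log[I] vs % remaining activity; triplicates.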

[4] = tested on: serine hydrolases; experiment: Activity-based protein profiling; assay type: biochemical, mouse; conditions: mouse liver tissue homogenate, inhibitor 20 µM
[5] = molecular target: T3, serine hydrolases (Mus musculus, UniProt O08914); experiment: Activity-based protein profiling; assay type: biochemical; conditions: mouse brain tissue homogenate, inhibitor 20 µM
T3 sequence (O08914 1-579): T1 sequence (O08914 1-579)

[6] = Cassette dosing pharmacokinetics in rats; assay type: in vivo; conditions: male, Sprague-Dawley, rat, whole blood, po, 1 mg/kg
How it was run: as §1

[7] = molecular target: T4, human sEH (Homo sapiens, UniProt P34913); experiment: FRET-based displacement assay for inhibitor dissociation from sEH; assay type: binding
T4 sequence (P34913 1-555): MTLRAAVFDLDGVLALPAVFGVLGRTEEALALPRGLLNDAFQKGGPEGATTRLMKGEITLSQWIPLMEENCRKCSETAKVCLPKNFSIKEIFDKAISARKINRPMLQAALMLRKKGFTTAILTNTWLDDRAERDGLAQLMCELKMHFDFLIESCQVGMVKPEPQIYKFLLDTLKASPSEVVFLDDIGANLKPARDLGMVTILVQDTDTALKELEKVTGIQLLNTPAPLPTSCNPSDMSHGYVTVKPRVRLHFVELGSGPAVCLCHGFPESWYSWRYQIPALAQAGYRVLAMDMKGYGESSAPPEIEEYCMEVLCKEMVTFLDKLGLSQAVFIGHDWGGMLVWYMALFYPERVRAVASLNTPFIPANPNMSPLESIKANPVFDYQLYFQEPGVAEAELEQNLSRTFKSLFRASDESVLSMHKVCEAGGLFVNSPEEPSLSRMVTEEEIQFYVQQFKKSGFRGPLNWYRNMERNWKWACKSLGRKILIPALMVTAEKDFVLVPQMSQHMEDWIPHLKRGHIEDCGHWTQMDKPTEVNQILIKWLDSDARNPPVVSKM

[8] = molecular target: T5, human FAAH (Homo sapiens, UniProt O00519); experiment: Ki and kinact determination on FAAH; assay type: biochemical
T5 sequence (O00519 1-579): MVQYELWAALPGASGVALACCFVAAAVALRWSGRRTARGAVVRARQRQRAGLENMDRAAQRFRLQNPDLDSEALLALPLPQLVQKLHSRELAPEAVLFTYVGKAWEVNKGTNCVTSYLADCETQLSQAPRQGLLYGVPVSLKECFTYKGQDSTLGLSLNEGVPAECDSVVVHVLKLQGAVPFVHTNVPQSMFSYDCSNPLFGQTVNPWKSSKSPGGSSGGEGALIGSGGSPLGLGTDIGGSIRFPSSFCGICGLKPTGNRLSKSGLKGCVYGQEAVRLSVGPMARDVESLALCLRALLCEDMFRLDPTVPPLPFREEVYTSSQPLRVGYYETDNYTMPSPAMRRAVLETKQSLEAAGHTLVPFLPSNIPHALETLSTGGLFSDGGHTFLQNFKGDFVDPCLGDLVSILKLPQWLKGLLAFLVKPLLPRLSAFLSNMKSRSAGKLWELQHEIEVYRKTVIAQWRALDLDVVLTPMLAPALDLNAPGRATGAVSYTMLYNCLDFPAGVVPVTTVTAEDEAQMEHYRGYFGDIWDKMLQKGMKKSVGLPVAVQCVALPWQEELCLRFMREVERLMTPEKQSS
How it was run: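 Crude baculovirus-expressed recombinant FAAH (High Five cell S9 fraction in 50 mM Tris/HCl pH 8.0, 1 mM CHAPS, 10% glycerol). OMP (100 μM final) was mixed with a range of test compound concentrations and held 5 min at 37 °C.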

[9] = molecular target: T5, human FAAH; experiment: FAAH fluorescent inhibition assay; assay type: biochemical; conditions: for decrease in activity/potency toward FAAH: compared to PF-750
[10] = molecular target: T4, human sEH; experiment: sEH fluorescent inhibition assay; assay type: biochemical; conditions: compared to PF-750

Structure (SMILES): O=C(Nc1ccc(C(F)(F)F)cc1)N1CCC(Cc2cccc(Oc3ccc(C(F)(F)F)cn3)c2)CC1 [compound 13]
IC50 [1]: > 10 µM
AUC [2]: 0.75 µM·h
Cmax [2]: 65 nM
IC50 [3]: > 10 µM
other serine hydrolase bands (ABPP) [4]: neither 11, 13, 14, 18, nor PF-3845 had any effect on the intensity of other bands
intensity of the FAAH band (ABPP) [5]: does not appear to fully inhibit the band corresponding to FAAH
AUC [6]: 0.74 µM·h
Cmax [6]: 66 nM
t1/2 (half-life on the enzyme) ([7]; human sEH): 9.9 min
koff ([7]; read-out: koff × 10^–3): 1.2 s⁻¹
Ki [8]: 37 nM
kinact [8]: 0.000317 s⁻¹
kinact/KI [8]: 500000 M⁻¹ s⁻¹

Structure (SMILES): O=C(Nc1ccccc1F)N1CCC(Cc2cnc3ccccc3c2)CC1 [compound 3]
decrease in activity/potency toward FAAH [9]: 3 fold

Structure (SMILES): O=C(Nc1ccc(Cl)cc1)N1CCC(Cc2cnc3ccccc3c2)CC1 [compound 2]
decrease in activity/potency toward FAAH [9]: 3 fold

Structure (SMILES): NC(=O)c1cccc(-c2cccc(OC(=O)NC3CCCCC3)c2)c1 [URB597, cyclohexyl carbamic acid 3′-carbamoyl-biphenyl-3-yl ester, reference compound]
other serine hydrolase bands (ABPP) [4]: reduced the intensity of a band around 62.5 kDa
intensity of the FAAH band (ABPP) [5]: reduced

Results, then the compound that gave them:

increase in activity/potency toward sEH [10]: 5 fold
Structure (SMILES): COc1ccc(NC(=O)N2CCC(Cc3cnc4ccccc4c3)CC2)cc1 [compound 5]

increase in activity/potency toward sEH [10]: 7 fold
decrease in activity/potency toward FAAH [9]: 5 fold
Structure (SMILES): O=C(Nc1ccc(F)cc1)N1CCC(Cc2cnc3ccccc3c2)CC1 [compound 1]

increase in activity toward FAAH ([9]; compared to 5 (3-quinoline)): 4 fold
Structure (SMILES): COc1ccc(NC(=O)N2CCC(Cc3ccc4ccccc4c3)CC2)cc1 [compound 8]

Source: paper PMC6210075 (ACS Omega, 2018)
